Data reported in ChEMBL document CHEMBL2034860, “Cytotoxic heterocyclic triterpenoids derived from betulin and betulinic acid” (Bioorg Med Chem, 2012).

Key:
[1] = Solubility of the compound in water based media; format: physicochemical; conditions: buffer
CCRF-CEM [2] = experiment: Cytotoxicity against human CCRF-CEM cells after 72 hrs by MTT assay; format: functional, cell-based
[3] = Therapeutic index, ratio of IC50 for human MRC5 cells to IC50 for human CCRF-CEM cells; format: cell-based; conditions: MRC5 cells versus CCRF-CEM cells, read-out: Ratio IC50
A549 = experiment: Cytotoxicity against human A549 cells after 72 hrs by MTT assay; format: functional, cell-based; conditions: A549, 72 h
Summary of the method: (§1)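 Cells seeded at 2500–30,000 per well according to cell type and pre-incubated 24 h at 37 °C, 5% CO2. Four-fold dilutions of compounds dissolved in 10% DMSO were added at time zero, in quadruplicate, then incubated 72 h. MTT was added for a further 1–4 h and formazan dissolved in 10% aq SDS (pH 5.5) overnight at 37 °C. OD was read at 540 nm. Survival was taken as % of mean control OD, and IC50 was read from dose-response curves.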

CCRF-CEM [4] = experiment: Cytotoxicity against human daunorubicine resistant CEM cells after 72 hrs by MTT assay; format: functional, cell-based; summary of the method: as §1
BJ = experiment: Cytotoxicity against human BJ cells after 72 hrs by MTT assay; format: cell-based; summary of the method: as §1
[5] = Therapeutic index, ratio of IC50 for human BJ cells to IC50 for human K562 cells; format: cell-based; conditions: BJ cells versus K562 cells, read-out: Ratio IC50
K562 [6] = experiment: Cytotoxicity against human K562 cells after 72 hrs by MTT assay; format: functional, cell-based; conditions: K562, 72 h; summary of the method: as §1
HCT-116 [7] = experiment: Cytotoxicity against human HCT116 cells after 72 hrs by MTT assay; format: functional, cell-based; conditions: HCT-116, 72 h; summary of the method: as §1
MRC5 = experiment: Cytotoxicity against human MRC5 cells after 72 hrs by MTT assay; format: cell-based; conditions: MRC5, 72 h; summary of the method: as §1
HCT-116 [8] = experiment: Cytotoxicity against human p53-deficient HCT116 cells after 72 hrs by MTT assay; format: functional, cell-based; conditions: HCT-116, 72 h; summary of the method: as §1
[9] = Therapeutic index, ratio of IC50 for human BJ cells to IC50 for paclitaxel-resistant human K562 cells; format: cell-based; conditions: BJ cells versus paclitaxel-resistant K562 cells, read-out: Ratio IC50
[10] = Therapeutic index, ratio of IC50 for human BJ cells to IC50 for human CCRF-CEM cells; format: cell-based; conditions: BJ cells versus CCRF-CEM cells, read-out: Ratio IC50
K562 [11] = experiment: Cytotoxicity against human paclitaxel resistant K562 cells after 72 hrs by MTT assay; format: functional, cell-based; conditions: K562, 72 h; summary of the method: as §1

SMILES: CC1(C)CC[C@]23CC[C@]4(C)[C@H](CC[C@@H]5[C@@]6(C)Cc7c[nH]nc7C(C)(C)[C@@H]6CC[C@]54C)[C@H]2[C@H]1OC3
- solubility [1]: Insoluble
- IC50 (CCRF-CEM [2]): 210 µM

SMILES: CC(C)[C@@H]1CC[C@]2(C(=O)O)CC[C@]3(C)[C@H](CC[C@@H]4[C@@]5(C)CC(Br)C(=O)C(C)(C)[C@@H]5CC[C@]43C)[C@@H]12 (mixture of isomers)
- selectivity ratio [3]: > 10
- IC50 (A549): 11.9 µM
- IC50 (CCRF-CEM [4]): 11.4 µM
- IC50 (BJ): 17.8 µM
- selectivity ratio [5]: > 10
- IC50 (K562 [6]): 1.6 µM
- IC50 (HCT-116 [7]): 4.3 µM
- IC50 (MRC5): 14.6 µM
- IC50 (CCRF-CEM [2]): 1 µM
- IC50 (HCT-116 [8]): 4.1 µM
- selectivity ratio [9]: > 10
- selectivity ratio [10]: > 10
- IC50 (K562 [11]): 1.7 µM

SMILES: CCOC(=O)C1=C(O)C(C)(C)[C@@H]2CC[C@]3(C)[C@H](CC[C@@H]4[C@H]5[C@H](C(C)C)CC[C@]5(C(=O)O)CC[C@]43C)[C@@]2(C)C1
- IC50 (CCRF-CEM [2]): 142 µM

SMILES: CC(C)[C@@H]1CC[C@]2(C(=O)O)CC[C@]3(C)[C@H](CC[C@@H]4[C@@]5(C)CC(Br)(Br)C(=O)C(C)(C)[C@@H]5CC[C@]43C)[C@@H]12
- selectivity ratio [3]: 8
- IC50 (A549): 8.4 µM
- IC50 (CCRF-CEM [4]): 7 µM
- IC50 (BJ): 13.3 µM
- selectivity ratio [5]: > 10
- IC50 (K562 [6]): 0.9 µM
- IC50 (HCT-116 [7]): 2.4 µM
- IC50 (MRC5): 8 µM
- IC50 (CCRF-CEM [2]): 1 µM
- IC50 (HCT-116 [8]): 2.6 µM
- selectivity ratio [9]: > 10
- selectivity ratio [10]: > 10
- IC50 (K562 [11]): 1.1 µM

SMILES: CC(C)[C@@H]1CC[C@]2(C(=O)O)CC[C@]3(C)[C@H](CC[C@@H]4[C@@]5(C)CCC(=O)C(C)(C)[C@@H]5CC[C@]43C)[C@@H]12 [DIHYDROBETULONIC ACID]
- IC50 (A549): 5.9 µM
- IC50 (CCRF-CEM [4]): 9.4 µM
- IC50 (BJ): 22.6 µM
- IC50 (K562 [6]): 2.5 µM
- IC50 (HCT-116 [7]): 4.1 µM
- IC50 (MRC5): 11.7 µM
- IC50 (CCRF-CEM [2]): 4 µM
- IC50 (HCT-116 [8]): 6.1 µM
- IC50 (K562 [11]): 4 µM

SMILES: CC1(C)CC[C@]23CC[C@]4(C)[C@H](CC[C@@H]5[C@@]6(C)Cc7conc7C(C)(C)[C@@H]6CC[C@]54C)[C@H]2[C@H]1OC3
- solubility [1]: Insoluble
- IC50 (CCRF-CEM [2]): > 250 µM

SMILES: C=C(C)[C@@H]1CC[C@]2(C(=O)O)CC[C@]3(C)[C@H](CC[C@@H]4[C@@]5(C)Cc6cnn(-c7ccccc7)c6C(C)(C)[C@@H]5CC[C@]43C)[C@@H]12
- solubility [1]: Insoluble
- IC50 (CCRF-CEM [2]): 31 µM

SMILES: CC(C)[C@@H]1CC[C@]2(C(=O)O)CC[C@]3(C)[C@H](CC[C@@H]4[C@@]5(C)Cc6sc(Br)nc6C(C)(C)[C@@H]5CC[C@]43C)[C@@H]12
- solubility [1]: Insoluble
- IC50 (CCRF-CEM [2]): 11 µM

SMILES: CC1(C)CC[C@]23CC[C@]4(C)[C@H](CC[C@@H]5[C@@]6(C)Cc7cnn(-c8ccccc8)c7C(C)(C)[C@@H]6CC[C@]54C)[C@H]2[C@H]1OC3
- solubility [1]: Insoluble
- IC50 (CCRF-CEM [2]): 250 µM

SMILES: CC1(C)CC[C@]23CC[C@]4(C)[C@H](CC[C@@H]5[C@@]6(C)C=C(N7CCOCC7)C(=O)C(C)(C)[C@@H]6CC[C@]54C)[C@H]2[C@H]1OC3
- IC50 (CCRF-CEM [2]): 226 µM

SMILES: CC1(C)CC[C@]23CC[C@]4(C)[C@H](CC[C@@H]5[C@@]6(C)C/C(=C/O)C(=O)C(C)(C)[C@@H]6CC[C@]54C)[C@H]2[C@H]1OC3
- IC50 (CCRF-CEM [2]): > 250 µM

SMILES: C=C(C)[C@@H]1CC[C@]2(C(=O)O)CC[C@]3(C)[C@H](CC[C@@H]4[C@@]5(C)C/C(=C/O)C(=O)C(C)(C)[C@@H]5CC[C@]43C)[C@@H]12
- selectivity ratio [3]: 8.5
- IC50 (A549): 17.6 µM
- IC50 (CCRF-CEM [4]): 29.6 µM
- IC50 (BJ): 55.5 µM
- selectivity ratio [5]: 6.6
- IC50 (K562 [6]): 8.4 µM
- IC50 (HCT-116 [7]): 12.1 µM
- IC50 (MRC5): 29.9 µM
- IC50 (CCRF-CEM [2]): 4 µM
- IC50 (HCT-116 [8]): 13.7 µM
- selectivity ratio [9]: 4.4
- selectivity ratio [10]: > 10
- IC50 (K562 [11]): 12.7 µM

SMILES: CC(C)[C@@H]1CC[C@]2(C(=O)O)CC[C@]3(C)[C@H](CC[C@@H]4[C@@]5(C)Cc6c(n[nH]c6O)C(C)(C)[C@@H]5CC[C@]43C)[C@@H]12
- solubility [1]: Insoluble
- IC50 (CCRF-CEM [2]): 123 µM

SMILES: CC1(C)CC[C@]23CC[C@]4(C)[C@H](CC[C@@H]5[C@@]6(C)C=C(O)C(=O)C(C)(C)[C@@H]6CC[C@]54C)[C@H]2[C@H]1OC3
- IC50 (CCRF-CEM [2]): 25 µM

SMILES: CC1(C)CC[C@]23CC[C@]4(C)[C@H](CC[C@@H]5[C@@]6(C)Cc7cnoc7C(C)(C)[C@@H]6CC[C@]54C)[C@H]2[C@H]1OC3
- solubility [1]: Insoluble
- IC50 (CCRF-CEM [2]): > 250 µM

SMILES: CC1(C)CC[C@]23CC[C@]4(C)[C@H](CC[C@@H]5[C@@]6(C)Cc7sc(Br)nc7C(C)(C)[C@@H]6CC[C@]54C)[C@H]2[C@H]1OC3
- solubility [1]: Insoluble
- IC50 (CCRF-CEM [2]): 150 µM

SMILES: CC(C)[C@@H]1CC[C@]2(C(=O)O)CC[C@]3(C)[C@H](CC[C@@H]4[C@@]5(C)Cc6c[nH]nc6C(C)(C)[C@@H]5CC[C@]43C)[C@@H]12
- IC50 (A549): 3.6 µM
- IC50 (CCRF-CEM [4]): 8.2 µM
- IC50 (BJ): 22.4 µM
- IC50 (K562 [6]): 3.5 µM
- solubility [1]: Insoluble
- IC50 (HCT-116 [7]): 3.9 µM
- IC50 (MRC5): 13.4 µM
- IC50 (CCRF-CEM [2]): 3 µM
- IC50 (HCT-116 [8]): 2.8 µM
- IC50 (K562 [11]): 2.7 µM

SMILES: CC1(C)CC[C@]23CC[C@]4(C)[C@H](CC[C@@H]5[C@@]6(C)CC(Br)(Br)C(=O)C(C)(C)[C@@H]6CC[C@]54C)[C@H]2[C@H]1OC3
- IC50 (CCRF-CEM [2]): > 250 µM

SMILES: CC(C)[C@@H]1CC[C@]2(C(=O)O)CC[C@]3(C)[C@H](CC[C@@H]4[C@@]5(C)C/C(=C/O)C(=O)C(C)(C)[C@@H]5CC[C@]43C)[C@@H]12
- IC50 (CCRF-CEM [2]): 61 µM

SMILES: CC1(C)CC[C@]23CC[C@]4(C)[C@H](CC[C@@H]5[C@@]6(C)CC(Br)C(=O)C(C)(C)[C@@H]6CC[C@]54C)[C@H]2[C@H]1OC3 (mixture of isomers)
- IC50 (CCRF-CEM [2]): > 250 µM

SMILES: CC(C)[C@@H]1CC[C@]2(C(=O)O)CC[C@]3(C)[C@H](CC[C@@H]4[C@@]5(C)Cc6sc(N)nc6C(C)(C)[C@@H]5CC[C@]43C)[C@@H]12
- IC50 (A549): 7 µM
- IC50 (CCRF-CEM [4]): 11.2 µM
- IC50 (BJ): 24.9 µM
- IC50 (K562 [6]): 4.8 µM
- solubility [1]: Insoluble
- IC50 (HCT-116 [7]): 5.1 µM
- IC50 (MRC5): 15.7 µM
- IC50 (CCRF-CEM [2]): 3 µM
- IC50 (HCT-116 [8]): 4.3 µM
- IC50 (K562 [11]): 6.9 µM

SMILES: C=C(C)[C@@H]1CC[C@]2(C(=O)O)CC[C@]3(C)[C@H](CC[C@@H]4[C@@]5(C)CC(C(=O)OCC)=C(O)C(C)(C)[C@@H]5CC[C@]43C)[C@@H]12
- IC50 (CCRF-CEM [2]): 161 µM

SMILES: CC1(C)CC[C@]23CC[C@]4(C)[C@H](CC[C@@H]5[C@@]6(C)Cc7sc(N)nc7C(C)(C)[C@@H]6CC[C@]54C)[C@H]2[C@H]1OC3
- solubility [1]: Insoluble
- IC50 (CCRF-CEM [2]): 85 µM

SMILES: CC(C)[C@@H]1CC[C@]2(C(=O)O)CC[C@]3(C)[C@H](CC[C@@H]4[C@@]5(C)Cc6cnn(-c7ccccc7)c6C(C)(C)[C@@H]5CC[C@]43C)[C@@H]12
- solubility [1]: Insoluble
- IC50 (CCRF-CEM [2]): 45 µM

SMILES: CCOC(=O)C1=C(O)C(C)(C)[C@@H]2CC[C@]3(C)[C@H](CC[C@@H]4[C@H]5[C@H]6OC[C@@]5(CCC6(C)C)CC[C@]43C)[C@@]2(C)C1
- IC50 (CCRF-CEM [2]): > 250 µM

SMILES: C=C(C)[C@@H]1CC[C@]2(C(=O)O)CC[C@]3(C)[C@H](CC[C@@H]4[C@@]5(C)Cc6c[nH]nc6C(C)(C)[C@@H]5CC[C@]43C)[C@@H]12
- IC50 (A549): 5.2 µM
- IC50 (CCRF-CEM [4]): 10.4 µM
- IC50 (BJ): 35.8 µM
- IC50 (K562 [6]): 2.6 µM
- solubility [1]: Insoluble
- IC50 (HCT-116 [7]): 4.5 µM
- IC50 (MRC5): 14.1 µM
- IC50 (CCRF-CEM [2]): 3 µM
- IC50 (HCT-116 [8]): 3.3 µM
- IC50 (K562 [11]): 3 µM

SMILES: C=C(C)[C@@H]1CC[C@]2(C(=O)O)CC[C@]3(C)[C@H](CC[C@@H]4[C@@]5(C)Cc6c(n[nH]c6O)C(C)(C)C5CC[C@]43C)[C@@H]12 (single isomer, unassigned)
- solubility [1]: Insoluble
- IC50 (CCRF-CEM [2]): 22 µM

SMILES: CC1(C)CC[C@]23CC[C@]4(C)[C@H](CC[C@@H]5[C@@]6(C)Cc7c(n[nH]c7O)C(C)(C)[C@@H]6CC[C@]54C)[C@H]2[C@H]1OC3
- solubility [1]: Insoluble
- IC50 (CCRF-CEM [2]): 33 µM
